Test results from ChEMBL document CHEMBL1146375, “Synthetic studies on novel benzimidazolopeptides with antimicrobial, cytotoxic and anthelmintic potential” (2007).
Values after ≈ are worked out from the molar mass of the structure shown.

Columns and labels:
Eudrilus [1] = assay: Anthelmintic activity against Eudrilus sp. assessed as mean death time; type: functional
Summary of the method: (§1)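 Earthworms exposed to test suspensions at 2 mg mL−1, prepared by triturating compound with Tween 80 (0.5%) and distilled water, stirring 30 min, then diluting to 0.2% w/v. Mebendazole suspension was made the same way. Death was confirmed by moving worms into 50 °C warm water and looking for movement. Mean death time (min) taken from triplicate sets.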

Pseudomonas aeruginosa [2] = assay: Antibacterial activity against Pseudomonas aeruginosa NCIM 2034 after 18 hrs by disc diffusion method; type: functional
Summary of the method: (§2)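 Modified Kirby-Bauer disc diffusion. Plates inoculated with spore suspension (about 6 × 10⁴ spores mL^-1). Sterile 6 mm paper discs carried test samples at 10 mg mL^-1; ciprofloxacin disc as reference, DMF disc as negative control. Plates held 18 h at 37 °C. Inhibition zone diameters (mm) averaged over triplicate sets.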

Pontoscolex corethrurus [3] = assay: Anthelmintic activity against Pontoscolex corethrurus ICARBC 408 assessed as mean death time; type: functional; summary of the method: as §1
Bacillus subtilis [4] = assay: Antibacterial activity against Bacillus subtilis NCIM 2063 after 18 hrs by tube dilution method; type: functional; conditions: NCIM 2063, 18 h
Summary of the method: (§3)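 Tube dilution MIC. Stock diluted in sterile broth to seven concentrations from 200 to 3.1 […]. Each tube inoculated with one loopful of test bacterium and incubated 18 h at 37 °C. MIC read from presence or absence of growth.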

Staphylococcus aureus [5] = assay: Antibacterial activity against Staphylococcus aureus NCIM 2079 after 18 hrs by tube dilution method; type: functional; conditions: NCIM 2079, 18 h; summary of the method: as §3
Candida albicans [6] = assay: Antifungal activity against Candida albicans MUCC 29 after 48 hrs by disc diffusion method; type: functional
Summary of the method: (§4)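 Agar well diffusion on plates inoculated with spore suspension in normal saline from cultures on Sabouraud's broth. Wells punched and loaded with test samples or griseofulvin at 10 mg mL^-1, with DMSO as negative control. Incubated 48 h at 37 °C.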

Staphylococcus aureus [7] = assay: Antibacterial activity against Staphylococcus aureus NCIM 2079 after 18 hrs by disc diffusion method; type: functional; summary of the method: as §2
Microsporum audouinii [8] = assay: Antifungal activity against Microsporum audouinii MUCC 545 after 48 hrs by disc diffusion method; type: functional; summary of the method: as §4
Escherichia coli [9] = assay: Antibacterial activity against Escherichia coli NCIM 2065 after 18 hrs by tube dilution method; type: functional; conditions: NCIM 2065, 18 h
Candida albicans [10] = assay: Antifungal activity against Candida albicans MUCC 29 after 48 hrs by tube dilution method; type: functional
Summary of the method: (§5)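 Tube dilution MIC as for bacteria (seven concentrations, 200–3.1 […]), with DMSO in place of DMF. Tubes inoculated with fungal culture and incubated 48 h at 37 °C. MIC read from presence or absence of growth.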

[11] = Anthelmintic activity against Megascoplex konkanensis ICARBC 211 assessed as mean paralyzing time; type: functional
Summary of the method: (§6)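 Earthworms exposed to test suspensions at 2 mg mL^-1 (0.2% w/v), made by triturating compound with Tween 80 (0.5%) and distilled water, then mechanically stirred 30 min. Mebendazole suspension prepared alike as reference. Paralysis and death times recorded; death confirmed by no movement in 50 °C water. Means from triplicate sets.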

Microsporum audouinii [12] = assay: Antifungal activity against Microsporum audouinii MUCC 545 after 48 hrs by tube dilution method; type: functional; summary of the method: as §5
Aspergillus niger = assay: Antifungal activity against Aspergillus niger MUCC 177 after 48 hrs by disc diffusion method; type: functional; summary of the method: as §4
Trichophyton benhamiae [13] = assay: Antifungal activity against Trichophyton mentagrophytes MUCC 665 after 48 hrs by disc diffusion method; type: functional, Arthroderma benhamiae; summary of the method: as §4
[14] = Anthelmintic activity against Megascoplex konkanensis ICARBC 211 assessed as mean death time; type: functional; summary of the method: as §6
Eudrilus [15] = assay: Anthelmintic activity against Eudrilus sp. assessed as mean paralyzing time; type: functional; summary of the method: as §6
Pontoscolex corethrurus [16] = assay: Anthelmintic activity against Pontoscolex corethrurus ICARBC 408 assessed as mean paralyzing time; type: functional; summary of the method: as §6
Trichophyton benhamiae [17] = assay: Antifungal activity against Trichophyton mentagrophytes MUCC 665 after 48 hrs by tube dilution method; type: functional, Arthroderma benhamiae; summary of the method: as §5
Pseudomonas aeruginosa [18] = assay: Antibacterial activity against Pseudomonas aeruginosa NCIM 2034 after 18 hrs by tube dilution method; type: functional; conditions: NCIM 2034, 18 h; summary of the method: as §3
Bacillus subtilis [19] = assay: Antibacterial activity against Bacillus subtilis NCIM 2063 after 18 hrs by disc diffusion method; type: functional; summary of the method: as §2
Escherichia coli [20] = assay: Antibacterial activity against Escherichia coli NCIM 2065 after 18 hrs by disc diffusion method; type: functional; summary of the method: as §2

Row | Structure (SMILES) | Time (Eudrilus [1]) [min] | inhibition zone (IZ) (Pseudomonas aeruginosa [2]) [mm] | Time (Pontoscolex corethrurus [3]) [min] | MIC (Bacillus subtilis [4]) [µg/mL] | MIC (Staphylococcus aureus [5]) [µg/mL] | inhibition zone (IZ) (Candida albicans [6]) [mm] | inhibition zone (IZ) (Staphylococcus aureus [7]) [mm] | inhibition zone (IZ) (Microsporum audouinii [8]) [mm] | MIC (Escherichia coli [9]) [µg/mL] | MIC (Candida albicans [10]) [µg/mL] | TIME [11] [h] | MIC (Microsporum audouinii [12]) [µg/mL] | inhibition zone (IZ) (Aspergillus niger) [mm] | inhibition zone (IZ) (Trichophyton benhamiae [13]) [mm] | TIME [14] [h] | Time (Eudrilus [15]) [min] | Time (Pontoscolex corethrurus [16]) [min] | MIC (Trichophyton benhamiae [17]) [µg/mL] | MIC (Pseudomonas aeruginosa [18]) [µg/mL] | inhibition zone (IZ) (Bacillus subtilis [19]) [mm] | further results
1 | COC(=O)[C@H](CCCNC(=N)N[N+](=O)[O-])NC(=O)c1cc(-c2nc3ccc([N+](=O)[O-])cc3[nH]2)ccc1O | 28.27 | 19 | 32.22 | 6 (≈ 11.7 µM) | 25 (≈ 48.6 µM) | 15 | 10 | 13 | 12.5 (≈ 24.3 µM) | 12.5 (≈ 24.3 µM) | 0.27 | 6 (≈ 11.7 µM) | 18 | 15 | 0.426 | 17.98 | 20.65 | 6 (≈ 11.7 µM) | 6 (≈ 11.7 µM) | 13 | inhibition zone (IZ) (Escherichia coli [20]): 15 mm
2 | COC(=O)[C@H](Cc1ccccc1)NC(=O)[C@@H]1CCCN1C(=O)[C@@H]1CCCN1C(=O)c1ccc(-c2nc3cc(C)c(C)cc3[nH]2)cc1 | 53.34 | 20 | 72.24 | 12.5 (≈ 20.1 µM) | 25 (≈ 40.2 µM) | 16 | 8 | 9 | 25 (≈ 40.2 µM) | 6 (≈ 9.65 µM) | 0.613 | 25 (≈ 40.2 µM) | 14 | 13 | 1.04 | 32.82 | 49.35 | 6 (≈ 9.65 µM) | 6 (≈ 9.65 µM) | 13 | inhibition zone (IZ) (Escherichia coli [20]): 16 mm
3 | COC(=O)[C@H](Cc1c[nH]c2ccccc12)NC(=O)c1cc(-c2nc3ccc([N+](=O)[O-])cc3[nH]2)ccc1O | 23.93 | 20 | 29.41 | 6 (≈ 12 µM) | 12.5 (≈ 25 µM) | 20 | 12 | 10 | 12.5 (≈ 25 µM) | 6 (≈ 12 µM) | 0.218 | 12.5 (≈ 25 µM) | 16 | 17 | 0.374 | 13.37 | 17.02 | 6 (≈ 12 µM) | 12.5 (≈ 25 µM) | 12 | inhibition zone (IZ) (Escherichia coli [20]): 16 mm
4 | COC(=O)[C@H](C)NC(=O)[C@H](CCCNC(=N)N[N+](=O)[O-])NC(=O)c1cc(-c2nc3cc(C)c(C)cc3[nH]2)ccc1O | 28.54 | 22 | 32.65 | 6 (≈ 10.6 µM) | 12.5 (≈ 22 µM) | 19 | 11 | 11 | 12.5 (≈ 22 µM) | 12.5 (≈ 22 µM) | 0.279 | 6 (≈ 10.6 µM) | 18 | 10 | 0.423 | 17.35 | 20.38 | 6 (≈ 10.6 µM) | 6 (≈ 10.6 µM) | 15 | inhibition zone (IZ) (Escherichia coli [20]): 17 mm
5 | COC(=O)[C@H](Cc1cnc[nH]1)NC(=O)c1cc(I)c(-c2nc3cc(C)c(C)cc3[nH]2)c(I)c1 | 46.3 | 24 | 47.82 | 6 (≈ 8.97 µM) | 12.5 (≈ 18.7 µM) | 18 | 12 | 11 | 12.5 (≈ 18.7 µM) | 6 (≈ 8.97 µM) | 0.488 | 25 (≈ 37.4 µM) | 14 | 12 | 0.758 | 34.34 | 34.14 | 12.5 (≈ 18.7 µM) | 6 (≈ 8.97 µM) | 16 | inhibition zone (IZ) (Escherichia coli [20]): 18 mm
6 | Cc1cc2nc(-c3c(I)cc(C(=O)N[C@@H](Cc4ccccc4)C(=O)N[C@H](C(=O)N4CCC[C@H]4C(=O)O)C(C)C)cc3I)[nH]c2cc1C | 44.1 | 24 | 50.13 | 6 (≈ 6.96 µM) | 25 (≈ 29 µM) | 17 | 13 | 11 | 25 (≈ 29 µM) | 6 (≈ 6.96 µM) | 0.44 | 12.5 (≈ 14.5 µM) | 15 | 13 | 0.698 | 27.1 | 34.13 | 6 (≈ 6.96 µM) | 12.5 (≈ 14.5 µM) | 17 | inhibition zone (IZ) (Escherichia coli [20]): 18 mm
7 | Cc1cc2nc(-c3c(I)cc(C(=O)N[C@@H](C)C(=O)N[C@@H](Cc4ccc(O)cc4)C(=O)NCC(=O)O)cc3I)[nH]c2cc1C | 45.22 | 23 | 47.45 | 6 (≈ 7.41 µM) | 12.5 (≈ 15.4 µM) | 16 | 13 | 9 | 12.5 (≈ 15.4 µM) | 6 (≈ 7.41 µM) | 0.454 | 12.5 (≈ 15.4 µM) | 15 | 15 | 0.676 | 26.25 | 35.42 | 12.5 (≈ 15.4 µM) | 6 (≈ 7.41 µM) | 16 | inhibition zone (IZ) (Escherichia coli [20]): 18 mm
